Entries after “also recorded” stand apart in the source; their conditions may differ.
Assays:
[1] = tested on: YU2, HXBc2 and HX(YU2 V3) gp120 glycoproteins; test: Direct binding of 3H-labeled BMS-806 to gp120 variants; parameters: species or system HIV-1; conditions: all three gp120 glycoproteins
[2] = tested on: viruses with the w.t. YU2 envelope glycoproteins; test: Inhibition of infection of Cf2Th-CD4/CCR5 cells, w.t. YU2 virus; format: cell-based, HIV-1; conditions: for IC50: read-out: 50% inhibitory concentration (IC50), Cf2Th-CD4/CCR5 cells, w.t. YU2 envelope glycoproteins
Method in brief: (§1)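 Cf2Th-CD4/CCR5 cells were seeded at 6×10^3/well 24 h ahead. Luciferase viruses bearing YU2 Env (w.t. or S375A) or control A-MLV Env were premixed with test compound (1 to 100 μM) for 30 min at 37°C, then added to the cells for 48 h at 37°C. Luciferase was read after freeze-thaw lysis. Infection was expressed relative to no compound. IC50 is the mean ± SD of five independent experiments, each run in triplicate.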

[3] = tested on: recombinant HIV-1 with the wild-type HIV-1YU2 envelope glycoproteins; test: Enhancement of infection of CD4-negative Cf2Th-CCR5 cells, w.t. YU2 virus; format: cell-based
[4] = tested on: viruses with the S375W mutant envelope glycoproteins; test: Enhancement of infection of Cf2Th-CCR5 cells, S375W virus; format: cell-based, HIV-1
[5] = tested on: Viruses with the S375A envelope glycoproteins; test: Inhibition of infection of Cf2Th-CD4/CCR5 cells, S375A virus; format: cell-based, HIV-1
Method in brief: as §1

[6] = tested on: viruses with Glu 429 replaced with a lysine residue; test: Enhancement of infection of Cf2Th-CCR5 cells, Glu 429 to lysine virus; format: cell-based, HIV-1; conditions: Glu 429 replaced with lysine
[7] = tested on: viruses with an alanine residue substituted for Glu 429; test: Enhancement of infection of Cf2Th-CCR5 cells, Glu 429 to alanine virus; format: cell-based, HIV-1; conditions: Glu 429 replaced with alanine
D368A mutant viruses = test: Enhancement of infection of Cf2Th-CCR5 cells, D368A virus; format: cell-based, HIV-1; conditions: CD4−CCR5+ target cells; D368A envelope glycoproteins
[8] = tested on: viruses with the KB9 envelope glycoproteins; test: Entry into CD4-negative Cf2Th-CXCR4 cells, KB9 virus; format: cell-based, HIV-1; conditions: data not shown
gp120 core-17b complex = test: BIAcore analysis; format: binding, HIV-1; conditions: data not shown
[9] = tested on: viruses with the S375A change; test: Enhancement of infection of Cf2Th-CCR5 cells, S375A virus; format: cell-based, HIV-1; conditions: S375A envelope glycoproteins, compared with w.t.
[10] = biological target: gp120 core bound to the 17b antibody; test: Thermodynamic cycle by isothermal titration calorimetry, gp120 core bound to 17b; format: binding, HIV-1
HXBc2 gp120 = HXBc2 gp120 (Human immunodeficiency virus type 1 group M subtype B, UniProt P04578); test: Direct binding of 3H-labeled NBD-556, HXBc2 gp120; parameters: species or system HIV-1
[11] = tested on: viruses containing a chimeric HIV-1 envelope glycoprotein (HX(YU2 V3)); test: Enhancement of infection of Cf2Th-CCR5 cells, HX; format: cell-based
[12] = tested on: envelope glycoproteins of the laboratory-adapted CXCR4-using (X4) HIV-1 isolate, HXBc2; test: Entry into CD4-negative Cf2Th-CXCR4 cells, HXBc2 virus; format: cell-based; conditions: data not shown

| Compound | direct binding of 3H-labeled BMS-806 (in words) [1] | IC50 [2] | inhibition of HIV-1YU2 infection of cells expressing CD4 and CCR5 (in words) ([2]; specificity versus A-MLV envelope glycoproteins) | enhancement of HIV-1 entry/infection of CCR5+ cells (in words) [3] | enhancement of infection (in words) [4] | IC50 [5] | activation of infection (in words) [6] | virus-enhancing activity (in words) [7] | enhancement of infectivity (in words) (D368A mutant viruses) | enhancement of entry (in words) [8] | Kd (gp120 core-17b complex) | enhancement of infection (in words) [9] | Kd ([10]; gp120 core bound to the 17b antibody, isothermal titration calorimetry) | increase in affinity for the gp120 core bound to the 17b antibody ([10]; versus gp120 core alone) | direct binding of 3H-labeled NBD-556 (in words) (HXBc2 gp120) | enhancement of infection (in words) [11] | enhancement of entry (in words) [12] |
| --- | --- | --- | --- | --- | --- | --- | --- | --- | --- | --- | --- | --- | --- | --- | --- | --- | --- |
| COc1ccnc2[nH]cc(C(=O)C(=O)N3CCN(C(=O)c4ccccc4)C[C@H]3C)c12 [BMS-806] | similarly |  |  |  |  |  |  |  |  |  |  |  |  |  |  |  |  |
| CC1(C)CC(NC(=O)C(=O)Nc2ccc(Cl)c(F)c2)CC(C)(C)N1 [JRC-II-191] |  | 54 µM | specifically inhibited | most potent stimulation of HIV-1 infection; also recorded: activated HIV-1 infection | did not activate the entry | 10 to 20 µM | eliminated the activation of infection | significantly diminished | enhanced |  |  |  |  |  |  |  |  |
| CC1(C)CC(NC(=O)C(=O)Nc2ccc(Cl)cc2)CC(C)(C)N1 [NBD-556] |  | 100 µM |  | significant enhancement | not enhanced | 10 to 20 µM | eliminated the activation of infection | less disruptive | enhanced | did not enhance | 6.6 µM | greater enhancement | 1.5 µM | approximately 25 fold | only moderately | dramatically enhanced infection | not functionally enhanced |
| CC1(C)CC(NC(=O)C(=O)Nc2ccc(Br)cc2)CC(C)(C)N1 [NBD-557] |  |  |  | comparably to NBD-556 | did not activate the entry |  | eliminated the activation of infection | significantly diminished | not enhanced |  |  |  |  |  |  |  |  |

From paper PMC2597202 (Structure (London, England : 1993), 2008)
